The text below walks through data of ChEMBL document CHEMBL5030521, “Design, Synthesis, and Characterization of Novel sn-1 Heterocyclic DAG-Lactones as PKC Activators” (J Med Chem, 2021).

pKi: −log10 of the molar value. Activity calls are given as the source filed them.

Assay [1] deals with T1, Protein kinase C epsilon type (Homo sapiens) (UniProt Q02156).
T1 sequence (whole entry): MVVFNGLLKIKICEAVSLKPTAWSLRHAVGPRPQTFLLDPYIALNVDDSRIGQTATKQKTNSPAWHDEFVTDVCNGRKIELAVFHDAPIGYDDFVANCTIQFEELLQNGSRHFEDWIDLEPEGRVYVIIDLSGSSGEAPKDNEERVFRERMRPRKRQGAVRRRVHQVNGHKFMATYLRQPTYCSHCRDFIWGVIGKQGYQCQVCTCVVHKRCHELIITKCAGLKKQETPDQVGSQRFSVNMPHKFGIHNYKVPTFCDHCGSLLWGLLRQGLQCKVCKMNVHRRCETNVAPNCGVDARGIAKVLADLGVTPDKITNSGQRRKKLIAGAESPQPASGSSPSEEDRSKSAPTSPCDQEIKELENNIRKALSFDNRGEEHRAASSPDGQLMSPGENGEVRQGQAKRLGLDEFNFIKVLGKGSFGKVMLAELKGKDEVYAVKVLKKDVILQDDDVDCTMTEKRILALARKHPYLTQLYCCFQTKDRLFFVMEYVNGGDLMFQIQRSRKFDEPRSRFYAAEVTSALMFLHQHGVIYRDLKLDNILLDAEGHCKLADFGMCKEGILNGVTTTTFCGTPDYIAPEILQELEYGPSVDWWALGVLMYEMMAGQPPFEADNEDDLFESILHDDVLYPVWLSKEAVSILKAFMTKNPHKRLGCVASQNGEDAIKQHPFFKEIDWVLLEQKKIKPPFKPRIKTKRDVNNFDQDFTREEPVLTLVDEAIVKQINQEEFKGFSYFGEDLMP
The assay can be described thus: Activation of GFP-fused PKCepsilon in HeLa cells assessed as translocation of PKCepsilon from cytosol to membrane measured after 30 mins by DAPI staining based fluorescence microscopy. In kind it is subcellular. An outline of the steps: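 HeLa cells transfected with pEGFP-N1-PKCε, plated on coverslips, serum-starved 24 h after 24 h, then treated 30 min; methanol-fixed, DAPI counterstained, imaged by fluorescence microscopy. Membrane/cytosol ratio from line intensity profiles across ~10–15 cells/group, operator blinded; mean ± SD; PMA 100 nM as control.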

Assay [2] relates to A549. Nature of the assay: Induction of ruffle formation in human A549 cells at 1 microM incubated for 30 mins using phalloidin-rhodamine staining based microscopic analysis. The class given is functional, cell-based. An outline of the steps:
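Serum-starved (24 h) A549 cells at low confluence on coverslips treated 30 min at 1 μM; fixed in 4% formaldehyde, F-actin stained with phalloidin-rhodamine, DAPI nuclei. Five random fields scored; ruffle area per cell by intensity thresholding.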

For assay [3], the target named is T2, Protein kinase C alpha type (Homo sapiens, UniProt P17252). The assay can be described thus: Displacement of [3H]-PDBu from recombinant human PKCalpha by scintillation counter method. An outline of the steps: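 [3H]PDBu (2 nM) competition with increasing ligand in 50 mM Tris-HCl pH 7.4, 100 μg/mL porcine brain phosphatidylserine, 0.1 mM Ca2+ (PKCα), 5 mg/mL bovine IgG, 0.003% Triton X-100, 20 ng enzyme/tube; nonspecific with 10 μM PDBu. 37 °C 5 min, PEG precipitation, bound and free counted by scintillation. Triplicates; Ki from ID50; three experiments, mean ± SEM.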
(In general: Displacement assays read how much labelled ligand stays bound in the presence of the test substance.)

For assay [4], the system named is A549. Nature of the assay: Induction of ruffle formation in human A549 cells transfected with PKCepsilon siRNA at 1 microM incubated for 30 mins using phalloidin-rhodamine staining based microscopic analysis. In kind it is functional, cell-based. An outline of the steps: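 A549 cells transfected with PKCε siRNA duplexes (two sequences) or nontarget control; 48 h later treated 1 μM for 30 min, formaldehyde-fixed, phalloidin-rhodamine stained; ruffle area/cell by intensity thresholding. Knockdown checked by Q-PCR mRNA and Western blot.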

Assay [5] addresses T3, Protein kinase C epsilon type (Homo sapiens, UniProt Q02156).
T3 sequence (Q02156 whole entry): T1 sequence (whole entry)
Nature of the assay: Displacement of [3H]-PDBu from recombinant human PKCepsilon by scintillation counter method. An outline of the steps:
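PKCε with 2 nM [3H]PDBu plus increasing competitor concentrations, in 50 mM Tris-HCl pH 7.4, 100 μg/mL phosphatidylserine, 1 mM EGTA, 5 mg/mL bovine IgG, 0.003% Tx-100, 20 ng/tube enzyme; 37 °C 5 min, then PEG precipitation and counting of pellet and supernatant. Nonspecific binding from 10 μM unlabeled PDBu. Ki derived from competition-curve ID50; mean ± SEM of three experiments, triplicate points.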

Assay [6] deals with T2, Protein kinase C alpha type. Nature of the assay: Displacement of [3H]-PDBu from recombinant human PKCalpha at 30 uM by scintillation counter method relative to control. An outline of the steps: (§1)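 Competition of 2 nM [3H]PDBu by test ligand at a single fixed concentration (value in line); 50 mM Tris-HCl pH 7.4, 100 μg/mL porcine brain phosphatidylserine, 5 mg/mL bovine IgG, 0.003% Tx-100, 20 ng/tube enzyme; 0.1 mM Ca2+ for PKCα, 1 mM EGTA for PKCε. 5 min at 37 °C, PEG precipitation, bound and free counted separately; nonspecific with 10 μM cold PDBu; triplicates.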

Assay [7] addresses T1, Protein kinase C epsilon type (Homo sapiens). Nature of the assay: Displacement of [3H]-PDBu from recombinant human PKCepsilon at 30 uM by scintillation counter method relative to control. An outline of the steps:
as §1

The target in assay [8] is T2, Protein kinase C alpha type. The assay can be described thus: Activation of GFP-fused PKCalpha in HeLa cells assessed as […] from cytosol to membrane measured after 30 mins by DAPI staining based fluorescence microscopy. In kind it is subcellular. Conditions: filed as activator. An outline of the steps:
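HeLa cells (5 × 10^4) transfected with pEGFP-N1-PKCα or -PKCε, plated on coverslips; after 24 h serum-starved 24 h, then treated 30 min. Methanol-fixed, DAPI-counterstained, imaged by fluorescence microscopy. Line scans across cytoplasm (~10–15 cells/group) give membrane/cytosol fluorescence ratio; operator blinded; mean ± SD.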

For assay [9], the target named is T1, Protein kinase C epsilon type (Homo sapiens). Nature of the assay: Displacement of [3H]-PDBu from recombinant human PKCepsilon at 10 uM by scintillation counter method relative to control. An outline of the steps: as §1

For `CC(C)CC(C/C=C1\CC(CO)(COC(=O)C(C)(C)C)OC1=O)CC(C)C` (centres undefined), the fold change (FC) in [1] (filed as activator) turned out to be 43. In addition, in assay [2], the result was Active. Besides, the figures for the pKi in assay [3] and in assay [5] were 7.63 and 8.72, respectively. Moreover, in [4], the outcome was inactive.

On to `CC(C)CC(C/C=C1\CC(CO)(Cn2nnc(-c3ccccc3)n2)OC1=O)CC(C)C` (centres undefined), for which the figures for the inhibition in [6] and in assay [7] were 37.5% and 69.2%, respectively.

`Cc1cc(OCC2(CO)C/C(=C\CC(CC(C)C)CC(C)C)C(=O)O2)no1` (centres undefined): the figures for the pKi in [3] and in assay [5] were 7.10 and 7.47, respectively. The result in assay [4] was inactive.

`CCCCCCCCCCCCCC(=O)O[C@@H]1[C@@H](C)[C@@]2(O)[C@@H](C=C(CO)C[C@]3(O)C(=O)C(C)=C[C@@H]23)[C@@H]2C(C)(C)[C@]12OC(C)=O`: the outcome in assay [1] was inactive. In addition, in [8], the outcome was Active.

On to `Cc1ccc(-c2cn(CC3(CO)C/C(=C\CC(CC(C)C)CC(C)C)C(=O)O3)nn2)cc1` (centres undefined), for which, in assay [1], the result was inactive. Moreover, the inhibition in [9] amounted to 17%.

Regarding `CC(C)=C1CC(CO)(Cn2nnc(-c3ccccc3)n2)OC1=O` (centres undefined), the inhibition in assay [6] amounted to 23.5%. In addition, in assay [1], the result was inactive.

Regarding `CC(C)=C1CC(CO)(Cn2cc(-c3ccc(C)cc3)nn2)OC1=O` (centres undefined), the inhibition in assay [6] came out at 11.7%. Moreover, the result in [1] was inactive.

Consider `CC(C)=C1CC(CO)(COc2cc(C)on2)OC1=O` (centres undefined), for which the inhibition in assay [6] came out at 31.3%.

In general, pKi refers to the Ki on a negative log10 scale, so that one unit is a factor of ten. One may read the inhibition as the percentage by which the read-out fell short of the control.
